Measured values published in ChEMBL document CHEMBL1649387, “Synthesis and evaluation of quinonoid compounds against tumor cell lines” (Eur J Med Chem, 2011).
The source made the active and inactive calls. The calls are words filed in the database; no cut-off is given here.

Legend:
[1] = tested on: SF-295; assay: Induction of lipid peroxidation in human SF295 cells assessed as increase in TBARS formation at 5 uM after 24 hrs in presence of […]; type: functional, cell-based
In short: (§1)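 Cells treated 24 h, with or without 24 h pretreatment with 5 mM NAC. Cells lysed with Tris-HCl (15 mM, 1 h) and heated with TCA/HCl/thiobarbituric acid for 15 min at 100 °C, then centrifuged. TBARS read at 532 nm against hydrolyzed 1,1,3,3-tetramethoxypropane standard and normalized to protein.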

[2] = tested on: HCT-8; assay: Induction of apoptosis in human HCT8 cells assessed as cell viability at 5 uM after 24 hrs by trypan blue exclusion assay; type: functional, cell-based
In short: (§2)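 Cells incubated 24 h, with or without 24 h pretreatment with 5 mM NAC. Viability determined by trypan blue dye exclusion.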

[3] = tested on: HCT-8; assay: Cytotoxicity against human HCT8 cells after 72 hrs by MTT assay; type: functional, cell-based; settings: HCT-8, 72 h
[4] = tested on: SF-295; assay: Induction of apoptosis in human SF295 cells assessed as cell viability at 5 uM after 24 hrs by trypan blue exclusion assay in presence of […]; type: functional, cell-based; in short: as §2
[5] = tested on: HL-60; assay: Genotoxicity in human HL60 cells assessed as DNA strand breaks at 5 uM after 24 hrs by comet assay in presence of […]; type: functional, cell-based
In short: (§3)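 Cells treated 24 h, with or without 24 h pretreatment with 5 mM NAC. Cells embedded in 0.75% low-melt agarose and lysed (pH 10.0, 4 °C, ≥1 h). DNA unwound 20 min in 300 mM NaOH/1 mM EDTA (pH >13), then electrophoresed 20 min at 0.86 V/cm and stained with ethidium bromide. 100 cells scored visually into classes 0–4 to give damage index.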

[6] = tested on: HCT-8; assay: Induction of lipid peroxidation in human HCT8 cells assessed as increase in TBARS formation at 5 uM after 24 hrs in presence of […]; type: functional, cell-based; in short: as §1
[7] = tested on: HCT-8; assay: Genotoxicity in human HCT8 cells assessed as DNA strand breaks at 5 uM after 24 hrs by comet assay; type: functional, cell-based; in short: as §3
[8] = tested on: HCT-8; assay: Induction of apoptosis in human HCT8 cells assessed as cell viability at 5 uM after 24 hrs by trypan blue exclusion assay in presence of […]; type: functional, cell-based; in short: as §2
[9] = tested on: SF-295; assay: Induction of apoptosis in human SF295 cells assessed as cell viability at 5 uM after 24 hrs by trypan blue exclusion assay; type: functional, cell-based; in short: as §2
[10] = tested on: SF-295; assay: Cytotoxicity against human SF295 cells after 72 hrs by MTT assay; type: functional, cell-based; settings: SF-295, 72 h
[11] = tested on: HL-60; assay: Induction of apoptosis in human HL60 cells assessed as cell viability at 5 uM after 24 hrs by trypan blue exclusion assay in presence of […]; type: functional, cell-based; in short: as §2
[12] = tested on: HL-60; assay: Induction of apoptosis in human HL60 cells assessed as cell viability at 5 uM after 24 hrs by trypan blue exclusion assay; type: functional, cell-based; in short: as §2
[13] = tested on: HCT-8; assay: Induction of lipid peroxidation in human HCT8 cells assessed as increase in TBARS formation at 5 uM after 24 hrs; type: functional, cell-based; in short: as §1
[14] = tested on: MDA-MB-435; assay: Cytotoxicity against human MDA-MB-435 cells after 72 hrs by MTT assay; type: functional, cell-based; settings: MDA-MB-435, 72 h
[15] = tested on: HL-60; assay: Genotoxicity in human HL60 cells assessed as DNA strand breaks at 5 uM after 24 hrs by comet assay; type: functional, cell-based; in short: as §3
[16] = tested on: MDA-MB-435; assay: Induction of lipid peroxidation in human MDA-MB-435 cells assessed as increase in TBARS formation at 5 uM after 24 hrs; type: functional, cell-based; in short: as §1
[17] = tested on: SF-295; assay: Induction of lipid peroxidation in human SF295 cells assessed as increase in TBARS formation at 5 uM after 24 hrs; type: functional, cell-based; in short: as §1
[18] = tested on: MDA-MB-435; assay: Induction of apoptosis in human MDA-MB-435 cells assessed as cell viability at 5 uM after 24 hrs by trypan blue exclusion assay in presence of […]; type: functional, cell-based; in short: as §2
[19] = tested on: HL-60; assay: Induction of lipid peroxidation in human HL60 cells assessed as increase in TBARS formation at 5 uM after 24 hrs in presence of […]; type: functional, cell-based; in short: as §1
[20] = tested on: PBMC; assay: Cytotoxicity against human PBMC cells after 72 hrs by Alamar Blue assay; type: cell-based
[21] = tested on: MDA-MB-435; assay: Genotoxicity in human MDA-MB-435 cells assessed as DNA strand breaks at 5 uM after 24 hrs by comet assay in presence of […]; type: functional, cell-based; in short: as §3
[22] = tested on: HCT-8; assay: Genotoxicity in human HCT8 cells assessed as DNA strand breaks at 5 uM after 24 hrs by comet assay in presence of […]; type: functional, cell-based; in short: as §3
[23] = tested on: SF-295; assay: Genotoxicity in human SF295 cells assessed as DNA strand breaks at 5 uM after 24 hrs by comet assay; type: functional, cell-based; in short: as §3
[24] = tested on: HL-60; assay: Induction of lipid peroxidation in human HL60 cells assessed as increase in TBARS formation at 5 uM after 24 hrs; type: functional, cell-based; in short: as §1
[25] = tested on: MDA-MB-435; assay: Induction of apoptosis in human MDA-MB-435 cells assessed as cell viability at 5 uM after 24 hrs by trypan blue exclusion assay; type: functional, cell-based; in short: as §2
[26] = tested on: SF-295; assay: Genotoxicity in human SF295 cells assessed as DNA strand breaks at 5 uM after 24 hrs by comet assay in presence of […]; type: functional, cell-based; in short: as §3
[27] = tested on: MDA-MB-435; assay: Induction of lipid peroxidation in human MDA-MB-435 cells assessed as increase in TBARS formation at 5 uM after 24 hrs in presence of […]; type: functional, cell-based; in short: as §1
[28] = tested on: MDA-MB-435; assay: Genotoxicity in human MDA-MB-435 cells assessed as DNA strand breaks at 5 uM after 24 hrs by comet assay; type: functional, cell-based; in short: as §3
[29] = tested on: HL-60; assay: Cytotoxicity against human HL60 cells after 72 hrs by MTT assay; type: functional, cell-based; settings: HL-60, 72 h
[30] = tested on: HCT-8; assay: Induction of apoptosis in human HCT8 cells assessed as apoptotic nuclei at 5 uM after 24 hrs by acridine orange/ethidium bromide staining based fluorescence microscopy in presence of 1-bromoheptane; type: functional
In short: (§4)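 Cells exposed 24 h, with or without 24 h pretreatment with 1-bromoheptane. Cell suspension mixed with acridine orange/ethidium bromide (each 100 in PBS) and spread on slide. 300 cells counted per point by fluorescence microscopy to give % apoptotic cells. Mean ± S.E.M. of three experiments.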

[31] = tested on: SF-295; assay: Induction of apoptosis in human SF295 cells assessed as apoptotic nuclei at 5 uM after 24 hrs by acridine orange/ethidium bromide staining based fluorescence microscopy; type: functional; in short: as §4
[32] = tested on: HL-60; assay: Induction of apoptosis in human HL60 cells assessed as apoptotic nuclei at 5 uM after 24 hrs by acridine orange/ethidium bromide staining based fluorescence microscopy in presence of 1-bromoheptane; type: functional; in short: as §4
[33] = tested on: HL-60; assay: Induction of apoptosis in human HL60 cells assessed as apoptotic nuclei at 5 uM after 24 hrs by acridine orange/ethidium bromide staining based fluorescence microscopy; type: functional; in short: as §4
[34] = tested on: MDA-MB-435; assay: Induction of apoptosis in human MDA-MB-435 cells assessed as apoptotic nuclei at 5 uM after 24 hrs by acridine orange/ethidium bromide staining based fluorescence microscopy; type: functional; in short: as §4
[35] = tested on: SF-295; assay: Induction of apoptosis in human SF295 cells assessed as apoptotic nuclei at 5 uM after 24 hrs by acridine orange/ethidium bromide staining based fluorescence microscopy in presence of 1-bromoheptane; type: functional; in short: as §4
[36] = tested on: MDA-MB-435; assay: Induction of apoptosis in human MDA-MB-435 cells assessed as apoptotic nuclei at 5 uM after 24 hrs by acridine orange/ethidium bromide staining based fluorescence microscopy in presence of 1-bromoheptane; type: functional; in short: as §4
[37] = tested on: HCT-8; assay: Induction of apoptosis in human HCT8 cells assessed as apoptotic nuclei at 5 uM after 24 hrs by acridine orange/ethidium bromide staining based fluorescence microscopy; type: functional; in short: as §4
[38] = tested on: SF-295; assay: DNA damage index, DNA damage in human SF295 cells to DNA damage in human HL60 cells with FPG/ENDO3 DNA repair enzymes in presence of […]; type: functional
In short: (§5)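 Cells treated 12 h, then alkaline comet slides washed in enzyme buffer (40 mM HEPES, 100 mM KCl, 0.5 mM Na2EDTA, 0.2 mg/mL BSA, pH 8.0). Slides then incubated with FPG (30 min, 37 °C) or ENDOIII (45 min, 37 °C). Enzyme-sensitive sites = total breaks minus buffer-only breaks. 100 cells scored per group. NAC pretreatment 5 mM. Mean ± S.E.M. of three experiments.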

[39] = tested on: SF-295; assay: DNA damage index, DNA damage in human SF295 cells to DNA damage in human HL60 cells with FPG/ENDO3 DNA repair enzymes; type: functional; in short: as §5
[40] = tested on: HL-60; assay: DNA damage index, DNA damage in human HL60 cells to DNA damage in human HL60 cells with FPG/ENDO3 DNA repair enzymes in presence of […]; type: functional; in short: as §5
[41] = tested on: MDA-MB-435; assay: DNA damage index, DNA damage in human MDA-MB-435 cells to DNA damage in human HL60 cells with FPG/ENDO3 DNA repair enzymes; type: functional; in short: as §5
[42] = tested on: HCT-8; assay: DNA damage index, DNA damage in human HCT8 cells to DNA damage in human HL60 cells with FPG/ENDO3 DNA repair enzymes in presence of […]; type: functional; in short: as §5
[43] = tested on: HCT-8; assay: DNA damage index, DNA damage in human HCT8 cells to DNA damage in human HL60 cells with FPG/ENDO3 DNA repair enzymes; type: functional; in short: as §5
[44] = tested on: HL-60; assay: DNA damage index, DNA damage in human HL60 cells to DNA damage in human HL60 cells with FPG/ENDO3 DNA repair enzymes; type: functional; in short: as §5
[45] = tested on: MDA-MB-435; assay: DNA damage index, DNA damage in human MDA-MB-435 cells to DNA damage in human HL60 cells with FPG/ENDO3 DNA repair enzymes in presence of […]; type: functional; in short: as §5

Row | SMILES | Activity [1] | IC50 [3] [µM] | Activity [6] | IC50 [10] [µM] | Activity [13] | IC50 [14] [µM] | Activity [16] | Activity [17] | Activity [19] | IC50 [20] [µM] | Activity [24] | Activity [27] | IC50 [29] [µM] | Activity [30] [%] | Activity [31] [%] | Activity [32] [%] | Activity [33] [%] | Activity [34] [%] | Activity [35] [%] | Activity [36] [%] | also measured
1 | CC1(C)OC2=C(C(=O)C(=O)c3ccccc32)[C@H](n2cc(-c3ccc(F)cc3)nn2)[C@H]1Br | inactive | 2.26 | inactive | 1.76 | Active | 1.2 | Active | Active | inactive | 3.37 | Active | inactive | 1.2 | – | – | – | – | – | – | – | Activity [2]: Active; Activity [4]: inactive; Activity [5]: inactive; Activity [7]: Active; Activity [8]: inactive; Activity [9]: Active; Activity [11]: inactive; Activity [12]: Active; Activity [15]: Active; Activity [18]: inactive; Activity [21]: inactive; Activity [22]: inactive; Activity [23]: Active; Activity [25]: Active; Activity [26]: inactive; Activity [28]: Active
2 | CC(C)=CCC1=C(OC2(CC=C(C)C)C(=O)C(=O)c3ccccc3C2=O)C(=O)c2ccccc2C1=O (configuration not stated) | – | 9.76 | – | > 10.4 | – | > 10.4 | – | – | – | > 10.4 | – | – | > 10.4 | 9.16 | 11.45 | 8.46 | 11.17 | 4.72 | 7.3 | 5.82 | Activity [37]: 8.52%
3 | Cc1ccc(-c2nc3ccc4c(c3[nH]2)C(=O)c2ccccc2C4=O)cc1 | – | > 14.8 | – | > 14.8 | – | > 14.8 | – | – | – | > 14.8 | – | – | > 14.8 | 9.31 | 5.82 | 9.62 | 5.27 | 7.49 | 4.17 | 12.27 | Activity [37]: 8.72%
4 | CC1(C)CC2=C(O1)c1ccccc1C(=O)C2=O [NOR-BETA-LAPACHONE] | inactive | – | inactive | – | Active | – | Active | Active | inactive | > 21.9 | Active | inactive | – | – | – | – | – | – | – | – | Ratio [38]: 9.18; Ratio [39]: 63.81; Ratio [40]: 12.36; Ratio [41]: 78.52; Ratio [42]: 10.48; Ratio [43]: 63.25; Ratio [44]: 67.19; Ratio [45]: 7.49
